Calls of active or inactive are those of the source. The calls are words filed in the database; no cut-off is given here.
What was measured:
Mus musculus [1] = experiment: Anxiolytic activity against CF1 mouse assessed as suppression of oxotremorine-treated tremors at 3 mg/kg; assay type: functional, organism-based; set-up: dose 3 mg/kg
Method in brief: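 Mice received treatment i.p. 30 min before oxotremorine 0.5 mg/kg in saline. Each mouse was then placed alone in a transparent cage immediately after injection and tremor was scored. Data given as median (interquartile range); Kruskal–Wallis then Mann–Whitney U against saline + oxotremorine.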

Mus musculus [2] = experiment: Anxiolytic activity against CF1 mouse assessed as suppression of oxotremorine-treated tremors at 7.5 mg/kg; assay type: functional, organism-based; set-up: dose 7.5 mg/kg
Method in brief: (§1)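 Male CF1 mice were given the test drug i.p. in saline 30 min before oxotremorine 0.5 mg/kg. Each mouse was then placed alone in an acrylic cage for observation of tremor. Values are median (interquartile range), analysed by Kruskal–Wallis then Mann–Whitney U against saline + oxotremorine.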

Mus musculus [3] = experiment: Anxiolytic activity against CF1 mouse assessed as suppression of oxotremorine-treated tremors at 10 mg/kg; assay type: functional, organism-based; set-up: dose 10 mg/kg; method in brief: as §1
Mus musculus [4] = experiment: Anxiolytic activity against CF1 mouse assessed as suppression of oxotremorine-treated tremors at 100 mg/kg; assay type: functional, organism-based; set-up: dose 100 mg/kg; method in brief: as §1
Mus musculus [5] = experiment: […] of CF1 mouse assessed as reduction in step down latency at 0.85 mg/kg by passive avoidance test; assay type: functional
Mus musculus [6] = experiment: […] of CF1 mouse assessed as reduction in step down latency at 10 mg/kg by passive avoidance test; assay type: functional
Mus musculus [7] = experiment: Anxiolytic activity against CF1 mouse assessed as reduction in number in head dips at 200 mg/kg after 30 mins by hole-board assay; assay type: functional, organism-based; set-up: dose 200 mg/kg
Method in brief: (§2)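 Hole-board set 15 cm high and divided into 16 squares, with photocells counting head-dips. Male CF1 mice were dosed i.p. and placed centrally 30 min later under dim light. Over 5 min, head-dips, rearings and squares crossed were counted. Values are mean ± SEM (N = 15), analysed by one-way ANOVA then SNK.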

Mus musculus [8] = experiment: Anxiolytic activity against CF1 mouse assessed as increase in number of rearings at 7.5 mg/kg after 30 mins by hole-board assay; assay type: functional, organism-based; set-up: dose 7.5 mg/kg; method in brief: as §2
Mus musculus [9] = experiment: Anxiolytic activity against CF1 mouse assessed as increase in number of head dips at 15 mg/kg after 30 mins by hole-board assay; assay type: functional, organism-based; set-up: dose 15 mg/kg; method in brief: as §2
Mus musculus [10] = experiment: Antidepressant activity in CF1 mouse assessed as decrease in duration of immobility at 30 mg/kg during final 4 mins of the 6 mins session by forced swimming test; assay type: functional, organism-based; set-up: dose 30 mg/kg
Method in brief: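 Male adult CF1 mice given i.p. doses in saline (pH 7.0), N = 10. Each mouse swam 6 min in a 30 cm-diameter cylinder holding 20 cm of water at 25 ± 1 °C. Immobility was timed over the last 4 min. Values are mean ± SEM, analysed by ANOVA against saline.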

Mus musculus [11] = experiment: Effect on locomotory activity in CF1 mouse assessed as change in spontaneous activity at 0.75 and 0.85 mg/kg; assay type: functional, organism-based; set-up: dose 0.85 mg/kg
Method in brief: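 Mice were habituated singly for 10 min in photocell activity cages and then dosed i.p. Diazepam was given in 10% propylene glycol. After 30 min, crossings were recorded for 15 min. n = 10–16, ANOVA then SNK.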

Mus musculus [12] = experiment: Effect on locomotory activity in CF1 mouse assessed as reduction in spontaneous activity at 100 mg/kg; assay type: functional, organism-based; set-up: dose 100 mg/kg
Method in brief: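 Male CF1 mice were habituated 10 min in photocell activity cages, then dosed i.p. (n = 10-16). Thirty minutes later crossings were recorded over 15 min. Values are mean ± SEM, analysed by one-way ANOVA then SNK.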

With COC(=O)C1=CO[C@@H](O[C@H]2O[C@H](CO)[C@@H](O)[C@H](O)[C@H]2O)[C@@H]2C([C@@H]3NCCc4c3[nH]c3ccccc43)=CC[C@H]12 [PSYCHOLLATINE] the Activity (Mus musculus [1]) was “Active”, the Activity (Mus musculus [2]) was “Active” and the Activity (Mus musculus [3]) was “Active”. For the same molecule, the Activity (Mus musculus [4]) was “Active”, the Activity (Mus musculus [5]) was 8.3 s and the Activity (Mus musculus [6]) was 11.55 s. For the same molecule, the Activity (Mus musculus [7]) was “Active”, the Activity (Mus musculus [8]) was “Active” and the Activity (Mus musculus [9]) was “Active”. For the same molecule, the Activity (Mus musculus [10]) was “inactive”, the Activity (Mus musculus [11]) was “inactive” and the Activity (Mus musculus [12]) was “Active”.
